Consider 21 compounds from ChEMBL document CHEMBL2413009, “Synthesis and structure activity relationship of imidazo[1,2-a]pyridine-8-carboxamides as a novel antimycobacterial lead series” (Bioorg Med Chem Lett, 2013).

Converted amounts (≈) assume the structure as drawn.

The solubility is how much of the substance goes into solution per volume. Read a high solubility as a readily soluble substance. In general, microsomal CLint refers to a measure of how fast metabolising enzymes remove a compound, apart from limits set by blood flow. A low value points to greater metabolic stability. A word on the fraction unbound: it is the share of the substance not bound to proteins or other matrix. A high value points to weak binding. As usually defined, the logD is lipophilicity at a set pH, counting ionised and neutral species. One may read the IC50 as the concentration that gives 50% inhibition. High values mean a need for much substance, low ones inhibition by little substance.

The nature of data set [1]: Aqueous solubility of the compound in 0.1 M sodium phosphate buffer at pH 7.4 after 24 hrs. The class given is physicochemical.
Data set [2] is described as follows: Intrinsic clearance in mouse microsomes. In kind it is ADME, Microsome.
Data set [3] in a line: Intrinsic clearance in human microsomes. The class given is ADME, Microsome. In short, it runs like this:
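Intrinsic clearance was measured in human microsomal preparations and is reported in µl/min/mg.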

Data set [4] can be described thus: Fraction unbound in human plasma after 5 hrs by rapid equilibrium dialysis method. The class given is ADME, cell-free. For orientation: Equilibrium dialysis compares concentrations on both sides of a semipermeable membrane.
Data set [5] is described as follows: Fraction unbound in mouse plasma after 5 hrs by rapid equilibrium dialysis method. In kind it is ADME, cell-free.
Data set [6] is described as follows: Lipophilicity, log D of the compound in 0.01 M sodium phosphate at pH 7.4 after 5 hrs by shake-flask technique. The class given is physicochemical.
For data set [7], the system named is Mycobacterium tuberculosis. Put plainly: Antimycobacterial activity against Mycobacterium tuberculosis H37Rv ATCC 27294 after 7 days by broth microdilution method. The conditions noted are these: H37Rv ATCC 27294, 168 h. The class given is functional. A general note: Broth dilution looks for growth in wells or tubes with falling amounts of substance.
Data set [8] concerns Mycobacterium tuberculosis. The data set can be described thus: Cidality activity against Mycobacterium tuberculosis H37Rv ATCC 27294 assessed as log reduction in bacterial numbers at 32 ug/mL up to 28 days. The class given is functional. In a few lines:
(§1)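 Replicating Mtb grown aerobically in Middlebrook 7H9 broth and exposed to a range of compound concentrations up to 32 µg/mL. Bacterial numbers were followed over time as kill kinetics, and the result is expressed as log reduction in bacterial numbers.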

For data set [9], the system named is Mycobacterium tuberculosis. Put plainly: Cidality activity against Mycobacterium tuberculosis H37Rv ATCC 27294 assessed as log reduction in bacterial numbers up to 28 days. The class given is functional, organism-based. In a few lines: as §1
Another data set deals with Haemophilus influenzae. Put plainly: Antibacterial activity against Haemophilus influenzae by broth microdilution method. The class given is functional.
In a further data set the test system is A549. The data set can be described thus: Cytotoxicity against human A549 cells. The class given is cell-based.
The next data set deals with Staphylococcus aureus. Put plainly: Antibacterial activity against Staphylococcus aureus by broth microdilution method. In kind it is functional.
A further data set has as its system Escherichia coli. Put plainly: Antibacterial activity against Escherichia coli by broth microdilution method. In kind it is functional.
A further data set deals with Streptococcus pneumoniae. Put plainly: Antibacterial activity against Streptococcus pneumoniae by broth microdilution method. In kind it is functional.

`COc1cncc(-c2cccc(-c3cn4ccc(OC)c(C(N)=O)c4n3)c2)c1` had a solubility at 24 h in data set [1] of 40 µM (≈ 15 µg/mL). Besides, the values for the microsomal CLint in data set [2] and in data set [3] were 48 µL/min/mg and 56 µL/min/mg, respectively. Moreover, the fraction unbound at 5 h in [4] is 0.02; in [5], 0.049. This compound also gave a logD at 5 h in [6] of 2.3. This compound registered an MIC in data set [7] of 2 µg/mL.
Compound `COc1cncc(-c2cccc(-c3cn4cccc(C(=O)N(C)C)c4n3)c2)c1` had a solubility at 24 h in data set [1] of 10 µM (≈ 3.72 µg/mL). This compound showed an MIC in data set [7] of more than 32 µg/mL.
The matching figures for `CNC(=O)c1cccn2cc(-c3cccc(-c4cncc(OC)c4)c3)nc12`: 5.5 µM (≈ 1.97 µg/mL) and 2 µg/mL.
The matching figures for `COc1ccn2cc(-c3cccc(-c4cncc(OC[C@H]5CCCO5)c4)c3)nc2c1C(N)=O`: 120 µM (≈ 53.3 µg/mL) and 1 µg/mL.
`CN(C)CCOc1cncc(-c2cccc(-c3cn4cccc(C(N)=O)c4n3)c2)c1`: the solubility at 24 h in [1] was determined as 320 µM (≈ 128 µg/mL). This compound also displayed a microsomal CLint in data set [3] of 47 µL/min/mg. Besides, in data set [4], the fraction unbound at 5 h was 0.073. The compound further returned an MIC in [7] of 16 µg/mL.
With `COc1cccc(-c2cccc(-c3cn4cccc(C(N)=O)c4n3)c2)c1`, the solubility at 24 h in data set [1] was less than 1 µM. The log10cfu in data set [8] is on record as 2. The Activity result in data set [9] was “Dose-dependent effect”. Besides, in [7], the MIC stood at 2 µg/mL.
For `NC(=O)c1cccn2cc(-c3cccc(-c4cncc(OCCF)c4)c3)nc12`, the MIC with Haemophilus influenzae was more than 200 µM; in the data set on Staphylococcus aureus, more than 200 µM; in the data set with Escherichia coli, more than 200 µM; against Streptococcus pneumoniae, more than 200 µM; in data set [7], 0.78 µM. This compound gave an IC50 in the data set with A549 of more than 100 µM. The solubility at 24 h in data set [1] came to 16 µM (≈ 6.02 µg/mL). In addition, the microsomal CLint in data set [3] amounted to 75 µL/min/mg. Also, in data set [4], the fraction unbound at 5 h stood at 0.01. The logD at 5 h in data set [6] is 3.7.
On to `COc1cncc(-c2cccc(-c3nc4c(C(N)=O)cccc4[nH]3)c2)c1`, for which the solubility at 24 h in data set [1] stood at 3 µM (≈ 1.03 µg/mL). In addition, in data set [7], the MIC is 4 µg/mL.
The matching figures for `COc1cncc(-c2cccc(-c3nc4c(C(N)=O)cccc4o3)c2)c1`: 2 µM (≈ 0.691 µg/mL) and 2 µg/mL.
With `COc1cncc(-c2cccc(-c3nc4c(C(N)=O)cccn4n3)c2)c1`, in data set [1], the solubility at 24 h was 18 µM (≈ 6.22 µg/mL). Also, in data set [7], the MIC amounted to 2 µg/mL.
With `COc1cncc(-c2cccc(-c3cn4ccnc(C(N)=O)c4n3)c2)c1`, the IC50 with A549 was more than 100 µM. Also, the solubility at 24 h in data set [1] stood at 10 µM (≈ 3.45 µg/mL). In [2], this compound displayed a microsomal CLint of 58 µL/min/mg. The fraction unbound at 5 h in [5] was 0.04. Also, the MIC in data set [7] stood at 12.5 µM.
Turning to `NC(=O)c1cccn2cc(-c3cccc(-c4cccc(F)c4)c3)nc12`, the solubility at 24 h in [1] is less than 1 µM. For the same compound, the MIC in data set [7] came out at 16 µg/mL.
In the data set on A549, `NC(=O)c1nccn2cc(-c3cccc(-c4cncc(OC[C@H]5CCCO5)c4)c3)nc12` yielded an IC50 of more than 100 µM. For the same compound, the concentration in solution in data set [1] (solubility at 24 h) was 40 µM (≈ 16.6 µg/mL). In data set [7], this compound came in with an MIC of 6.25 µM.
Regarding `COc1cncc(-c2cccc(-c3cn4cccc(C(N)=O)c4n3)c2)c1`, the solubility at 24 h in data set [1] was less than 1 µM. The compound further displayed a microsomal CLint in data set [2] of 113 µL/min/mg. Besides, in data set [5], the fraction unbound at 5 h was determined as 0.019. The MIC in data set [7] was determined as 0.5 µg/mL.
`COc1cncc(-c2cc(-c3cn4cccc(C(N)=O)c4n3)ccn2)c1`: the solubility at 24 h in [1] was 22 µM (≈ 7.6 µg/mL). Moreover, the MIC in [7] was determined as 16 µg/mL.
The matching figures for `COc1cncc(-c2cc(-c3cn4cccc(C(N)=O)c4n3)ccc2F)c1`: less than 1 µM and more than 32 µg/mL.
In the data set with A549, `COc1ccn2cc(-c3cccc(-c4cncc(O[C@H]5CCOC5)c4)c3)nc2c1C(N)=O` registered an IC50 of more than 100 µM. The solubility at 24 h in data set [1] worked out at 600 µM (≈ 258 µg/mL). In [7], this compound gave an MIC of 12.5 µM.
As to `NC(=O)c1cccn2cc(-c3cccc(-c4cncc(OCC(F)F)c4)c3)nc12`, the MIC in the data set with Haemophilus influenzae is more than 200 µM; against Staphylococcus aureus it was more than 200 µM; against Escherichia coli, more than 200 µM; with Streptococcus pneumoniae, more than 200 µM; in data set [7] it was 3.12 µM. Besides, in the data set with A549, the IC50 is more than 100 µM. In data set [1], this compound returned a solubility at 24 h of less than 1 µM.
`CCN(CC)CCNC(=O)c1cccn2cc(-c3cccc(-c4cncc(OC)c4)c3)nc12` came in with a solubility at 24 h in data set [1] of more than 2460 µM. The MIC in data set [7] turned out to be 4 µg/mL.
In the same order, the values of `COc1cncc(-c2cncc(-c3cn4cccc(C(N)=O)c4n3)c2)c1` are 3.5 µM (≈ 1.21 µg/mL) and more than 32 µg/mL.
For the compound `NC(=O)c1cccn2cc(-c3cccc(-c4cncc(OC[C@H]5CCCO5)c4)c3)nc12`, the MIC in the data set on Haemophilus influenzae was more than 200 µM; in the data set on Staphylococcus aureus, more than 200 µM; in the data set on Escherichia coli, more than 200 µM; against Streptococcus pneumoniae, more than 200 µM; in data set [7] it was 0.25 µg/mL. The solubility at 24 h in data set [1] is 5.3 µM (≈ 2.2 µg/mL).
